Source: article PMC6467756 (Journal of medicinal chemistry, 2019)
Entries after “also recorded” stand apart in the source; their conditions may differ. Read-outs that look alike come from different tables or passages of the source.

Key:
[1] = biological target: T1, Recombinant human glyoxalase I (GLO1) (Homo sapiens, UniProt Q04760); experiment: Human Glyoxalase 1 enzyme assay; format: biochemical; conditions: for GLO1 inhibition compared with 8-MSQ, in words: SAR statement
T1 sequence (Q04760 2-184 limits assumed): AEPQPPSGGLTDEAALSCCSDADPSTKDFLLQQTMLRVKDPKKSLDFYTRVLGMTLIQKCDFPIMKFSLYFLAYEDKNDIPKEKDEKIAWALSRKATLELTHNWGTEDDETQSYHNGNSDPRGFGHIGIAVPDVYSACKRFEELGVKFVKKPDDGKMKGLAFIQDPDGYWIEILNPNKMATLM
Method in brief: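 Recombinant human GLO1 (40 ng) was preincubated 15–20 min with test compound in 100 mM sodium phosphate, pH 7.0. Substrate was GSH and methylglyoxal (each from 100 mM stock) mixed in buffer and left 20 min at room temperature to form hemithioacetal, then added. DMSO ≤5% final. A240 read every minute for 8 min. Rates were normalized to the uninhibited control (100%) after no-enzyme background subtraction. IC50s were benchmarked against a reference N-hydroxypyridone inhibitor. Library screens used 200 and 50 µM fragment, with a >50% inhibition hit threshold.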

human GLO1 = conditions: cited from earlier work
mice = experiment: Observational assessment of toxicity after i.p. dosing; format: in vivo
FVB/NJ mice [2] = experiment: Forced swim test; format: in vivo; conditions: 12.5 mg/kg i.p., 120 min before test, p=0.041
FVB/NJ mice [3] = experiment: Open field test; format: in vivo; conditions: 12.5 mg/kg i.p., 90 min after injection, 30 min test
Method in brief: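 Male and female FVB/NJ mice, 108–148 days old, tested in the light phase, were given 12.5 mg/kg i.p. or vehicle ([…]). After 90 min in the home cage, each was placed centrally in a 43×43×33 cm chamber under dim light inside a sound- and light-attenuating box for 30 min of free exploration. An infrared beam grid tracked distance traveled.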

MG levels in brain = experiment: Brain methylglyoxal; format: in vivo; conditions: for MG per mg brain tissue: mice, 30-240 min post-dose, vehicle 1.1 ± 0.3
Method in brief: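 Separate mouse cohort dosed i.p. at 12.5 or 25 mg/kg. Brains collected at 30, 60, 120 and 240 min post-dose, n=3 per time point. Under isoflurane, mice were perfused transcardially with PBS, then brains were weighed, flash-frozen and stored at −80 °C. Tissue was minced, extracted with acetonitrile, bead-homogenized, centrifuged and filtered (2 µm). MG was quantified by LC-MS/MS against an 11-point 5–5000 ng/mL curve spiked into blank brain, expressed per mg wet tissue.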

SMILES: O=c1cc(-c2ccccc2)cc(-c2ccccc2)n1O [Chugai-1, 1-hydroxy-4,6-diphenylpyridin-2(1H)-one, reference compound]
- IC50 [1]: 1900 ± 200 nM
- IC50 (human GLO1; value reported in the original literature report): 1190 nM

SMILES: CS(=O)(=O)Nc1ccc(N2CCCCC2)c2cccnc12 [Compound 45, N-(5-(Piperidin-1-yl)quinolin-8-yl)methanesulfonamide]
- GLO1 inhibition compared with 8-MSQ, in words [1]: not well tolerated

SMILES: COc1cc(CCc2cc(NS(=O)(=O)c3ccccn3)c3ncccc3c2)cc(OC)c1 [Compound 60, N-(6-(3,5-Dimethoxyphenethyl)quinolin-8-yl)pyridine-2-sulfonamide]
- observational assessment of toxicity (mice; doses up to 100 mg/kg i.p.): no adverse responses
- immobility in the FST vs vehicle (FVB/NJ mice [2]): reduction in percent immobility; also recorded: significant decrease in the time spent immobile; also recorded: reduced immobility
- locomotor activity in open field vs vehicle (FVB/NJ mice [3]): no effect
- increase of MG levels in brain vs vehicle-treated mice (MG levels in brain; 12.5 mg/kg i.p., between 30 and 240 min post-dose): approximately 11 fold
- MG per mg brain tissue (MG levels in brain; 12.5 mg/kg i.p.): 11.8±4.1 ng/mg of brain tissue
- MG per mg brain tissue (MG levels in brain; 25 mg/kg i.p.): 14.1±3.1 ng/mg of brain tissue
- increase in brain MG levels compared to vehicle-treated mice (MG levels in brain; summary statement in discussion): > 10 fold

SMILES: CS(=O)(=O)Nc1ccc(N2CCOCC2)c2cccnc12 [Compound 46, N-(5-Morpholinoquinolin-8-yl)methanesulfonamide]
- GLO1 inhibition compared with 8-MSQ, in words [1]: not well tolerated

SMILES: O=S(=O)(Nc1cccc2cccnc12)c1ccccn1 [Compound 23, N-(Quinolin-8-yl)pyridine-2-sulfonamide]
- improvement in inhibition relative to 8-MSQ ([1]; ratio of IC50 values vs 8-MSQ): ~ 14 fold

SMILES: COCCCn1ccc2cc(-c3cc(-c4ccccc4)cc(=O)n3O)cnc21 [Chugai-3d]
- IC50 (human GLO1; reported by Chugai Pharmaceuticals): 11 nM

SMILES: CS(=O)(=O)Nc1cccc2cccnc12 [Compound 8-MSQ, N-(Quinolin-8-yl)methanesulfonamide]
- inhibition in second MBP library screening ([1]; fragment concentration 50 μM): essentially complete inhibition

SMILES: Cc1ccc2cccc(NS(C)(=O)=O)c2n1 [Compound 7, N-(2-Methylquinolin-8-yl)methanesulfonamide]
- loss of affinity compared to 8-MSQ ([1]; ratio of IC50 values vs 8-MSQ): ~ 2 fold

SMILES: O=S(=O)(Nc1cccc2cccnc12)c1ccccc1 [Compound 8, N-(Quinolin-8-yl)benzenesulfonamide]
- improvement in inhibition relative to 8-MSQ ([1]; ratio of IC50 values vs 8-MSQ): 2 fold

SMILES: Cc1ccc2cccc(NS(=O)(=O)c3ccccc3)c2n1 [Compound 9, N-(2-Methylquinolin-8-yl)benzenesulfonamide]
- GLO1 inhibition compared with 8-MSQ, in words [1]: slight increase in inhibition

SMILES: CS(=O)(=O)Nc1ccc(-c2ccncc2)c2cccnc12 [Compound 38, N-(5-(Pyridin-4-yl)quinolin-8-yl)methanesulfonamide]
- GLO1 inhibition compared with 8-MSQ, in words [1]: not well tolerated

SMILES: O=S(=O)(Nc1ccc(-c2ccc(Cl)cc2)c2cccnc12)c1ccccn1 [Compound 48, N-(5-(4-Chlorophenyl)quinolin-8-yl)pyridine-2-sulfonamide]
- observed toxicity (mice; i.p. doses of 50 mg/kg and higher): visibly toxic

SMILES: N#Cc1ccccc1S(=O)(=O)Nc1cccc2cccnc12 [Compound 20, 2-Cyano-N-(quinolin-8-yl)benzenesulfonamide]
- GLO1 inhibition compared with 8-MSQ, in words [1]: not tolerated

SMILES: COc1ccccc1S(=O)(=O)Nc1cccc2cccnc12 [Compound 17, 2-Methoxy-N-(quinolin-8-yl)benzenesulfonamide]
- GLO1 inhibition compared with 8-MSQ, in words [1]: not tolerated

SMILES: CS(=O)(=O)Nc1ccc(-c2cncnc2)c2cccnc12 [Compound 39, N-(5-(Pyrimidin-5-yl)quinolin-8-yl)methanesulfonamide]
- GLO1 inhibition compared with 8-MSQ, in words [1]: not well tolerated
